# Compound activity (PubChem BioAssay)
# An excerpt weighted towards active compounds, which were near 1.7% of everything screened.
# Vif imaging: inhibitors of HIV Vif | HEK293T cells, Vif self-association by quenched fluorescence, imaging, 24 h | actives 0.35% (n = 340,000) | inhibition, % at 7.49 µM; in the data active means inhibition above about 50%, passing the limit was not always enough; inconclusive means no clear call, values can overlap the other calls; inactive means below about 31%
# Runt-CBFb FRET: Runt domain-CBFb interaction inhibition. AID 1496. Q01196+Q13951. Cerulean-Runt/Venus-CBFb FRET ratio 530/480, 1 h. actives 0.46% (n = 220,000). inhibition, % at 20 µM;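 active means inhibition over about 50% at 20 µM in the single-dose screen, limit read from the data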;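 further: 0% = DMSO wells and 100% = excess unlabeled CBFb competitor control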
# Target sequence (Q01196 whole entry, looked up, the tested form may be a part): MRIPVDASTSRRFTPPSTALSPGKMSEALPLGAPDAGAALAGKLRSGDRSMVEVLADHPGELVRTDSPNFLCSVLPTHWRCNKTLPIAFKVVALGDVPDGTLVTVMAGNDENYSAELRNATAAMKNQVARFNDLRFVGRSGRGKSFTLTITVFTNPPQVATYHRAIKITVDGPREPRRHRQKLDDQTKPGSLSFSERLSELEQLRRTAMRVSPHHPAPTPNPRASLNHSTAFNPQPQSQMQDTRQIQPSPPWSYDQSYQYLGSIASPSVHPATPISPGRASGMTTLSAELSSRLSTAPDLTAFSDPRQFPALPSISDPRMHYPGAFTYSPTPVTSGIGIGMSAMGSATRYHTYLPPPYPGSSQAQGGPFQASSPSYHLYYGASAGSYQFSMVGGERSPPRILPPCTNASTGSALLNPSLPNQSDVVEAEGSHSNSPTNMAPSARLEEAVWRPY
# Target sequence (Q13951 whole entry, looked up, the tested form may be a part): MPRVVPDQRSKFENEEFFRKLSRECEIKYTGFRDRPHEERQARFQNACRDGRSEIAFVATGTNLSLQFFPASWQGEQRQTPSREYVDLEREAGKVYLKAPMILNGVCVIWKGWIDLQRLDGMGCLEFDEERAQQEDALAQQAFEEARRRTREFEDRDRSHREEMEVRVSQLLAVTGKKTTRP
#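 Buffer or medium: Tris pH 7.5 buffer with BSA. Assay system: Cerulean-labeled Runt domain protein. Amount: each fluorescent fusion protein 100 nM. Read-out basis: loss of energy transfer signal. Incubation: 1 h compound exposure, room temperature. Probe or stimulus: Venus-CBFb binding partner, 100 nM. Detection: FRET, excitation 422 nm, emission at 530 and 480 nm.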
# Runt-SMMHC FRET: Runt domain-CBFb-SMMHC interaction inhibition; Q01196+Q13951; actives 0.74% (n = 220,000); Cerulean-Runt/Venus-CBFb-SMMHC FRET ratio 530/480, 1 h; inhibition, % at 20 µM;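 active means mean inhibition across duplicate retests at 20 µM reaching about 50%, limit read from the data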;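 further: 0% = DMSO wells and 100% = wells with excess untagged CBFb-SMMHC; inhibitors lower the FRET ratio by blocking Runt binding to CBFb-SMMHC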
# RanGTP-Imp inh: inhibitors of RanGTP-importin-beta interaction, primary screen, biochemical, FRET, CFP-Ran, YFP-importin-beta, homogeneous | cell-free CFP-Ran/YFP-importin-beta FRET ratio | inhibition, % (test concentration not listed) | actives 1.1% (n = 300,000) | AID 2216;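 active means more than half of the replicate wells show a fall in the fluorescence ratio signal beyond about 16%, limit read from the data, passing the limit was not always enough; inconclusive means exactly half of the replicate wells pass the set limit; inactive means fewer than half of replicates pass the limit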;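 further: 0% = DMSO wells and 100% = Ran loaded with GDP instead of GTP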
# Rce1 inh: blocks yeast Ras-converting enzyme; yeast membranes, quenched prenylated peptide cleavage fluorescence; Q03530; calls only; AID 2563; actives 0.27% (n = 290,000);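 active means fall in fluorescence gain of 50% or more versus controls, with final raw signal at or below 3038400; inconclusive means same 50% fall but final raw signal above 3038400; inactive means fall in fluorescence gain under 50%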;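 further: plate controls were neutral control wells for no effect and wells lacking membranes for full effect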
# An asterisk follows results filed as active; i = inactive; ? = inconclusive; · = not tested or not shown; + = active, no number.
SMILES,Vif imaging,Runt-CBFb FRET,Runt-SMMHC FRET,RanGTP-Imp inh,Rce1 inh
COc1cc(NC(=O)C/C(C)=N/NC(=O)Cc2ccc(Cl)cc2)c(OC)cc1Cl,73*,-2,3,2,i
CCCN(C)C[C@@H]1Oc2ncc(Br)cc2C(=O)N([C@@H](C)CO)C[C@H]1C,11,·,·,·,·
Cc1nn(Cc2ccc([N+](=O)[O-])cc2)c(=O)n1-c1cccc(Cl)c1,-8,3,-2,20*,i
Cc1nn(C(C)C)c(C)c1CN1CCC(C(=O)Nc2cccc(-c3cccc(F)c3)c2)CC1,2,·,·,?,i
Cc1ccc(/C(O)=C2/C(=O)C(=O)N(CCN3CCOCC3)C2c2ccccn2)cc1 (stereo unspecified),1,9,8,22*,i
O=c1ccc2cc3c4c(c2o1)CCCN4CCC3,1,5,4,92*,i
CCOC(=O)C1=C(COC(=O)CCOc2ccccc2)NC(=O)NC1C (stereo unspecified),10,·,·,·,·
O=C(O)c1cc(-c2ccc(Br)s2)nc2ccccc12,·,·,·,18*,i
CC(=O)c1sc(NC(=O)C2CCN(C(=O)c3ccc(F)cc3)CC2)nc1-c1ccccc1,-13,·,·,2,i
Cc1ccc(C(=O)CSc2ncnc3ccccc23)o1,-11,40,78*,·,i
CC(=O)Oc1ccc(-c2cc3c(OC(C)=O)cc(OC(C)=O)cc3oc2=O)cc1,17,·,·,123*,i
CCNC(=O)/C(C#N)=C/c1c(N2CC(C)OC(C)C2)nc2ccccn2c1=O (stereo unspecified),-7,104*,77*,0,i
COc1ccc(-c2oc3ccccc3c2C(=O)OCc2ccccc2OC)cc1,-5,·,·,4,+
CC1(C)CC(=O)C2=C(C1)N(c1cccc(O)c1)C1=C(C2)C(=O)CC(C)(C)C1,·,34,57*,74*,i
Cc1sc(NC(=S)NC(=O)c2ccco2)c(C(N)=O)c1C,-3,31,-8,-4,i
Cc1csc(NC(=O)c2cccs2)n1,4,3,-4,4,i
Cc1ccc(S(=O)(=O)Nc2ccc3c(c2)OCCO3)c(C)c1NS(C)(=O)=O,-8,·,·,-5,i
Cc1cccc(OCCSc2nc(N)cc(N)n2)c1,3,18,-1,-1,i
COC(C/C=C/C(=O)[C@H](C)OCc1ccccc1)OC,-3,·,·,-1,+
Cn1c(=O)c2nc(-c3ccccc3)c(-c3ccccc3)nc2n(C)c1=O,1,·,·,6,i
O=C(CCCSc1nc2ccccc2c(=O)[nH]1)c1ccccc1,52*,-1,1,-6,i
O=c1oc2ccccc2n1CCn1c2ccccc2c2nc3ccccc3nc21,1,-285,-20,28*,i
Cc1noc(C)c1CSCC(=O)Nc1nc2ccc(S(C)(=O)=O)cc2s1,4,·,·,-8,i
CC1CCCC(C)N1C(=O)CN1C(=O)NC2(CCCCCC2)C1=O (stereo unspecified),-5,·,·,·,·
CN1CCN(Cc2cc(=O)oc3cc4c(cc23)CCC4)CC1,·,3,2,-1,i
SMILES,Vif imaging,Runt-CBFb FRET,Runt-SMMHC FRET,RanGTP-Imp inh,Rce1 inh
COc1ccccc1NC(=O)COC(=O)C1CC1,1,0,1,0,·
CCn1nc(NC(=O)c2cccnc2)c2cc3ccccc3nc21,-6,5,8,19*,i
CCn1nc(C)c(/C=N/NC(=O)Cn2nnc(N)n2)c1C,59*,0,-2,-2,i
COC(=O)C1=CN(Cc2cccs2)C=C(C(=O)OC)C1c1cccc(OC)c1OC,-4,93*,41,71*,i
Cc1ccc(-c2nc(C=Nc3ccc(O)cc3)c(O)o2)cc1,-23,-6,-20,22*,·
CSc1ccc(CCNS(=O)(=O)c2csc(C(N)=O)c2)cc1,-1,·,·,3,i
CNC(=O)c1c(NC(=O)c2ccc(S(=O)(=O)N3CCCC3)cc2)sc2c1CCN(C(C)C)C2,·,·,·,13,i
Cc1cccc(C)c1NC(=O)C1=C(O)c2sccc2N(C)S1(=O)=O,-3,32,59*,46*,i
Cc1ccccc1Cn1nnc(-c2ccc(C(=O)O)cc2)n1,5,2,0,-2,i
CCOC(=O)C1=C(C)N(C)C(=S)NC1c1c(OCC)ccc2ccccc12 (stereo unspecified),9,-2,0,3,·
COc1cccc(N(CC(=O)NC2CCCCC2)C(=O)CCC(=O)Nc2nc(C)cs2)c1,-13,·,·,-6,i
O=C(CN1C(=O)c2ccccc2C1=O)Nc1cccc([N+](=O)[O-])c1,3,0,6,21*,i
COC(=O)Cc1[nH]nc2c1C(c1c[nH]c3ccccc13)C(C#N)=C(N)O2 (stereo unspecified),-15,12,2,45*,i
C[C@H]1CN([C@@H](C)CO)C(=O)c2cc(-c3cccc(C#N)c3)cnc2O[C@H]1CN(C)C(=O)c1ccccn1,-4,·,·,·,·
COc1ccc(Cc2nnc(Nc3ccccc3)s2)cc1Br,107*,·,·,3,i
Nc1ccc2nc(-c3ccccc3)[nH]c2c1,8,0,-6,-2,+
Cc1nn(C(=O)c2ccco2)c(C)c1Sc1ccccc1,-1,53*,-2,6,i
O=c1[nH]c(=S)[nH]c2nc(-c3ccccc3)cnc12,4,·,·,3,i
COc1cc(OC)cc(C(=O)NCC(=O)NCc2ccccn2)c1,-1,·,·,·,·
Cc1ccc(N2C=Nc3ccc(C)c4nc(C)cc2c34)cc1,-3,52*,60*,99*,i
COC(=O)c1c(-n2c(C)cc(C=O)c2C)sc2c1CCCC2,84*,·,1,6,i
O=C(COC(=O)c1ccc(O)cc1)Nc1cc(C(F)(F)F)ccc1Cl,-2,-1,2,4,i
CCOC(=O)c1c(NC(=O)c2ccc(S(=O)(=O)N3CCOCC3)cc2)sc2c1CCN(C(C)C)C2,2,·,·,7,i
CC1CCC(NC(=S)NCCN(C)C)CC1 (stereo unspecified),-11,1,-1,3,i
COc1ccc(C(C)(O)c2nc(-c3ccncc3)cs2)cc1 (stereo unspecified),-5,·,·,·,·
Cc1c(NC(=O)c2cc3ccccc3oc2=O)c(=O)n(-c2ccccc2)n1C,90*,-1,-2,-11,i
COC(C/C=C/[C@H](O)[C@@H](C)OCc1ccccc1)OC,-3,·,·,6,+
